Measurements as given in ChEMBL document CHEMBL3244428, “Synthesis and antifungal properties of certain 7-alkylaminopyrazolo[1,5-a]pyrimidines” (J Med Chem, 1977).
Converted amounts (≈) assume the structure as drawn. The source made the active and inactive calls. No cut-off for these calls is given here.

What was measured:
[1] = test system: Trichophyton mentagrophytes; experiment: Fungistatic activity against Trichophyton mentagrophytes clinical isolate after 48 hrs by broth dilution method; format: functional
Summary of the method: (§1)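 Broth dilution in chemically defined medium, with serial dilutions spanning 0.32 to 0.005 µmol/ml. Dermatophyte plates were read after 48 h at 30 °C.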

[2] = test system: Trichophyton mentagrophytes; experiment: Fungicidal activity against Trichophyton mentagrophytes clinical isolate after 48 hrs by broth dilution method; format: functional; summary of the method: as §1
[3] = test system: Cavia porcellus; experiment: Toxicity in guinea pig assessed as skin irritation administered topically bid measured on day 6; format: organism-based; details: in vivo, topical_or_ocular
Summary of the method: (§2)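 Intact or abraded skin of uninfected guinea pigs was treated topically with 1.0% w/v compound. The vehicle was either a solution of propylene glycol (20%), 70% sorbitol (3%) and ethanol (78%) or a petrolatum ointment. Skin was scored for erythema and scaling up to day 6, against vehicle-treated controls.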

[4] = test system: Cavia porcellus; experiment: Toxicity in guinea pig skin assessed as erythema administered topically bid measured on day 6; format: organism-based; details: in vivo, topical_or_ocular; summary of the method: as §2
[5] = test system: Trichophyton mentagrophytes; experiment: Antifungal activity against Trichophyton mentagrophytes infected in guinea pig assessed as cure rate of dermal infection at nonirritating dose administered topically bid started on day 3 post infection continued for 8 days measured every other day through day 14 relative to vehicle-treated control; format: functional, organism-based
Summary of the method: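 Guinea pig T. mentagrophytes skin infection model, treated topically. Compounds were given at non-irritating concentrations, either as a w/v solution in propylene glycol (20%), 70% sorbitol (3%) and ethanol (78%) or in a petrolatum ointment. Treated animals were compared with infected, vehicle-only controls.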

[6] = test system: Cavia porcellus; experiment: Toxicity in guinea pig skin assessed as scaling administered topically bid measured on day 6; format: organism-based; details: in vivo, topical_or_ocular; summary of the method: as §2
[7] = Trichophyton mentagrophytes, 48 h, read-out: MIC

Row | Compound | MIC [1, 7] | MLC [2] | Activity [3] | Activity [4] | Activity [5] | Activity [6] | MIC [1]
1 | CCCCCCCCNc1cc(C(=O)OCC)nc2ccnn12 | 320 µM (≈ 102 µg/mL) | >0.32 µmol/mL |  |  |  |  | 
2 | CCCCCCCCNc1cc(Cl)nc2ccnn12 | 20 µM (≈ 5.62 µg/mL) | 0.32 µmol/mL (≈ 89.9 µg/mL) |  |  |  |  | 
3 | CCCCCCCCNc1c(C)c(C)nc2ccnn12 | 10 µM (≈ 2.74 µg/mL) | >0.32 µmol/mL |  |  |  |  | 
4 | CCCCCCCCSc1cc(C)nc2ccnn12 | 20 µM (≈ 5.55 µg/mL) | 0.16 µmol/mL (≈ 44.4 µg/mL) | Toxic |  |  |  | 
5 | Cc1cc(NCc2ccc(Cl)cc2Cl)n2nccc2n1 | 40 µM (≈ 12.3 µg/mL) | >0.32 µmol/mL |  |  |  |  | 
6 | Cc1cc(NCCCN2CCOCC2)n2nccc2n1.Cl | > 320 µM | 0.32 µmol/mL |  |  |  |  | 
7 | CCCCCCCC/C=C/CCCCCCCCNc1cc(C)nc2ccnn12 | 5 µM (≈ 1.99 µg/mL) | 0.01 µmol/mL (≈ 3.99 µg/mL) |  | Toxic | inactive | Toxic | 
8 | CCCCCCCCNc1cc(C)nc2ccnn12.Cl |  | 0.16 µmol/mL |  | Toxic |  | Toxic | 20 µM
9 | CCCCCCCCCCNc1cc(Cl)nc2ccnn12 | > 320 µM | >0.32 µmol/mL |  |  |  |  | 
10 | CCN(CC)c1cc(C)nc2ccnn12 | > 320 µM | >0.32 µmol/mL |  |  |  |  | 
11 | Cc1cc(NCC(=O)O)n2nccc2n1 | > 320 µM | >0.32 µmol/mL |  |  |  |  | 
12 | CCCCCCNc1cc(C)nc2ccnn12 | 40 µM (≈ 9.29 µg/mL) | 0.32 µmol/mL (≈ 74.3 µg/mL) |  |  |  |  | 
13 | CCCCCCCCCCNc1cc(C)nc2ccnn12 | 40 µM (≈ 11.5 µg/mL) | >0.32 µmol/mL |  |  |  |  | 
14 | CCCCCCCCNc1c(C)c(Cl)nc2ccnn12 | > 320 µM | >0.32 µmol/mL |  |  |  |  | 
15 | CCCCCCCNc1cc(C)nc2ccnn12 | 40 µM (≈ 9.85 µg/mL) | 0.32 µmol/mL (≈ 78.8 µg/mL) |  |  |  |  | 
16 | CCCNc1cc(C)nc2c(Br)cnn12 | 80 µM (≈ 21.5 µg/mL) | 0.32 µmol/mL (≈ 86.1 µg/mL) |  |  |  |  | 
17 | CCCCCCCC/C=C/CCCCCCCCNc1cc(C)nc2c(Br)cnn12 | 10 µM (≈ 4.78 µg/mL) | 0.02 µmol/mL (≈ 9.55 µg/mL) |  |  | Active |  | 
18 | CCCCCCCCNc1cc(C)nc2ccnn12 [listing 1 of 2 here] | 20 µM (≈ 5.21 µg/mL) | 0.16 µmol/mL (≈ 41.7 µg/mL) |  | Toxic |  | Toxic | 
19 | CCCCCCCCNc1cc(C)nc2c(C(=O)OCC)cnn12 | 320 µM (≈ 106 µg/mL) | >0.32 µmol/mL |  |  |  |  | 
20 | CCCCCCCCNc1cc(C)nc2ccnn12 [listing 2 of 2 here] |  |  |  |  | inactive |  | 
21 | Cc1cc(N2CCCCC2)n2nccc2n1 | > 320 µM | >0.32 µmol/mL |  |  |  |  | 
22 | CCCCCCCCNc1cc(C(C)C)nc2ccnn12 | 20 µM (≈ 5.77 µg/mL) | >0.32 µmol/mL |  |  |  |  | 
23 | CCCCCCCCNc1ccnc2ccnn12.Cl | 10 µM | 0.08 µmol/mL |  | Toxic | inactive | Toxic | 
